Tests used:
Format in all cases: functional
[1] = Growth inhibition of human HL-60(TB) cells at 10 uM after 48 hrs by SRB assay relative to control; details: HL-60, 48 h, read-out: GI
Procedure, shortened: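 NCI disease-oriented human tumour cell line screen: primary single-dose assay at 10 μM across the full 60-cell-line panel spanning nine tumour subpanels.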

[2] = Growth inhibition of human MOLT4 cells at 10 uM after 48 hrs by SRB assay relative to control; details: MOLT-4, 48 h, read-out: GI
Procedure, shortened: (§1)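 NCI 60-cell-line panel, nine tumor subpanels; compounds tested at a single dose of 10 μM in the primary screen.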

[3] = Growth inhibition of human RPMI8226 cells at 10 uM after 48 hrs by SRB assay relative to control; details: RPMI-8226, 48 h, read-out: GI; procedure, shortened: as §1
[4] = Growth inhibition of human SR cells at 10 uM after 48 hrs by SRB assay relative to control; details: read-out: GI
Procedure, shortened: (§2)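 Primary screen across the full NCI 60 human tumour cell line panel, which covers nine tumour subpanels. A single dose of 10 μM was applied to each line, and growth was recorded for each cell line.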

[5] = Growth inhibition of human A549 cells at 10 uM after 48 hrs by SRB assay relative to control; details: A549, 48 h, read-out: GI; procedure, shortened: as §1
[6] = Growth inhibition of human HOP62 cells at 10 uM after 48 hrs by SRB assay relative to control; details: HOP-62, 48 h, read-out: GI; procedure, shortened: as §1
[7] = Growth inhibition of human HOP92 cells at 10 uM after 48 hrs by SRB assay relative to control; details: HOP-92, 48 h, read-out: GI; procedure, shortened: as §1
[8] = Growth inhibition of human HCT15 cells at 10 uM after 48 hrs by SRB assay relative to control; details: HCT-15, 48 h, read-out: GI; procedure, shortened: as §1
[9] = Growth inhibition of human HT-29 cells at 10 uM after 48 hrs by SRB assay relative to control; details: HT-29, 48 h, read-out: GI; procedure, shortened: as §1
[10] = Growth inhibition of human KM12 cells at 10 uM after 48 hrs by SRB assay relative to control; details: KM12, 48 h, read-out: GI; procedure, shortened: as §1
[11] = Growth inhibition of human SF268 cells at 10 uM after 48 hrs by SRB assay relative to control; details: SF-268, 48 h, read-out: GI; procedure, shortened: as §1
[12] = Growth inhibition of human SF295 cells at 10 uM after 48 hrs by SRB assay relative to control; details: SF-295, 48 h, read-out: GI; procedure, shortened: as §1
[13] = Growth inhibition of human M14 cells at 10 uM after 48 hrs by SRB assay relative to control; details: M14, 48 h, read-out: GI; procedure, shortened: as §1
[14] = Growth inhibition of human SK-MEL-5 cells at 10 uM after 48 hrs by SRB assay relative to control; details: SK-MEL-5, 48 h, read-out: GI; procedure, shortened: as §2
[15] = Growth inhibition of human IGROV1 cells at 10 uM after 48 hrs by SRB assay relative to control; details: IGROV-1, 48 h, read-out: GI; procedure, shortened: as §1
[16] = Growth inhibition of human OVCAR4 cells at 10 uM after 48 hrs by SRB assay relative to control; details: OVCAR-4, 48 h, read-out: GI; procedure, shortened: as §1
[17] = Growth inhibition of human OVCAR5 cells at 10 uM after 48 hrs by SRB assay relative to control; details: OVCAR-5, 48 h, read-out: GI; procedure, shortened: as §1
[18] = Growth inhibition of human OVCAR8 cells at 10 uM after 48 hrs by SRB assay relative to control; details: OVCAR-8, 48 h, read-out: GI; procedure, shortened: as §1
[19] = Growth inhibition of human SKOV3 cells at 10 uM after 48 hrs by SRB assay relative to control; details: SK-OV-3, 48 h, read-out: GI; procedure, shortened: as §2
[20] = Growth inhibition of human 786-0 cells at 10 uM after 48 hrs by SRB assay relative to control; details: 786-0, 48 h, read-out: GI; procedure, shortened: as §1
[21] = Growth inhibition of human UO31 cells at 10 uM after 48 hrs by SRB assay relative to control; details: UO-31, 48 h, read-out: GI; procedure, shortened: as §2
[22] = Growth inhibition of human MCF7 cells at 10 uM after 48 hrs by SRB assay relative to control; details: MCF7, 48 h, read-out: GI; procedure, shortened: as §1
[23] = Growth inhibition of human MDA-MB-231 cells at 10 uM after 48 hrs by SRB assay relative to control; details: MDA-MB-231, 48 h, read-out: GI; procedure, shortened: as §1
Cancer cell lines [24] = assay: Potency index, ratio of 5-fluorouracil GI50 to compound GI50 for human renal cancer cells
Procedure, shortened: (§3)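 GI50 for each cell line came from NCI panel testing over a 5-log dose range, with 5-fluorouracil tested alongside as the reference drug. The index relates the 5-fluorouracil GI50 to the compound GI50 within each tumour subpanel.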

Cancer cell lines [25] = assay: Potency index, ratio of 5-fluorouracil GI50 to compound GI50 for human ovarian cancer cells; procedure, shortened: as §3
Cancer cell lines [26] = assay: Potency index, ratio of 5-fluorouracil GI50 to compound GI50 for human CNS cancer cells; procedure, shortened: as §3
[27] = Growth inhibition of human non-small cell lung cancer cells after 48 hrs by SRB assay; details: Cancer cell lines
Procedure, shortened: (§4)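 Follow-up NCI panel testing over a 5-log dose range for each cell line. GI50, TGI and LC50 were monitored, with 5-fluorouracil run as the positive control. Values are grouped by tumour subpanel.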

[28] = Growth inhibition of human colon cancer cells after 48 hrs by SRB assay; details: Cancer cell lines; procedure, shortened: as §4
[29] = Growth inhibition of human melanoma cells after 48 hrs by SRB assay; details: Melanoma cell; procedure, shortened: as §4
[30] = Growth inhibition of human renal cancer cells after 48 hrs by SRB assay; details: Cancer cell lines; procedure, shortened: as §4
[31] = Growth inhibition of human prostate cancer cells after 48 hrs by SRB assay; details: Cancer cell lines; procedure, shortened: as §4
[32] = Growth inhibition of human breast cancer cells after 48 hrs by SRB assay; details: Cancer cell lines; procedure, shortened: as §4
[33] = Growth inhibition of human COLO205 cells at 10 uM after 48 hrs by SRB assay relative to control; details: COLO 205, 48 h, read-out: GI; procedure, shortened: as §1

COc1cc(CSc2nc3ccc(C)cc3c(=O)n2Cc2ccccc2)cc(OC)c1OC
inhibition of growth at 10 µM [1]: 83%
inhibition of growth at 10 µM [2]: 69.2%
inhibition of growth at 10 µM [3]: 46%
inhibition of growth at 10 µM [4]: 82%
inhibition of growth at 10 µM [5]: 60%
inhibition of growth at 10 µM [6]: 60%
inhibition of growth at 10 µM [7]: 43.4%
inhibition of growth at 10 µM [8]: 70.8%
inhibition of growth at 10 µM [9]: 89.5%
inhibition of growth at 10 µM [10]: 74.7%
inhibition of growth at 10 µM [11]: 48.5%
inhibition of growth at 10 µM [12]: 69%
inhibition of growth at 10 µM [13]: 64.4%
inhibition of growth at 10 µM [14]: 82.2%
inhibition of growth at 10 µM [15]: 75.7%
inhibition of growth at 10 µM [16]: 46.9%
inhibition of growth at 10 µM [17]: 54.7%
inhibition of growth at 10 µM [18]: 64.9%
inhibition of growth at 10 µM [19]: 76.1%
inhibition of growth at 10 µM [20]: 53.2%
inhibition of growth at 10 µM [21]: 68%
inhibition of growth at 10 µM [22]: 82%
inhibition of growth at 10 µM [23]: 55.6%
RatioGI50 (Cancer cell lines [24]): 10
RatioGI50 (Cancer cell lines [25]): 10
RatioGI50 (Cancer cell lines [26]): 10
GI50 [27]: 4 µM
LC50 (concentration killing 50% of cells) [27]: 98.2 µM
TGI [27]: 65.9 µM
GI50 [28]: 1.6 µM
LC50 [28]: 87.1 µM
TGI [28]: 76.1 µM
GI50 [29]: 3.2 µM
LC50 [29]: > 100 µM
TGI [29]: 58.4 µM
GI50 [30]: 4.3 µM
LC50 [30]: 97.9 µM
TGI [30]: 61.4 µM
GI50 [31]: 2.9 µM
LC50 (concentration killing 50% of cells) [31]: > 100 µM
TGI [31]: 60.2 µM
GI50 [32]: 2.8 µM
LC50 [32]: > 100 µM
TGI [32]: 47.5 µM

COc1cc2nc(SCc3cc(OC)c(OC)c(OC)c3)n(Cc3ccccc3)c(=O)c2cc1OC
inhibition of growth at 10 µM [1]: 88.1%
inhibition of growth at 10 µM [2]: 83.3%
inhibition of growth at 10 µM [3]: 45.3%
inhibition of growth at 10 µM [4]: 93.8%
inhibition of growth at 10 µM [5]: 63.2%
inhibition of growth at 10 µM [6]: 58.6%
inhibition of growth at 10 µM [7]: 37.4%
inhibition of growth at 10 µM [33]: 92.6%
inhibition of growth at 10 µM [8]: 79.9%
inhibition of growth at 10 µM [9]: 89.4%
inhibition of growth at 10 µM [10]: 84.6%
inhibition of growth at 10 µM [11]: 62.2%
inhibition of growth at 10 µM [12]: 80.3%
inhibition of growth at 10 µM [13]: 85.2%
inhibition of growth at 10 µM [15]: 60.8%
inhibition of growth at 10 µM [16]: 55.8%
inhibition of growth at 10 µM [17]: 46.3%
inhibition of growth at 10 µM [18]: < 10%
inhibition of growth at 10 µM [19]: 70.2%
inhibition of growth at 10 µM [20]: 63.3%
inhibition of growth at 10 µM [21]: 65.3%
inhibition of growth at 10 µM [22]: 89.9%
inhibition of growth at 10 µM [23]: 64%
RatioGI50 (Cancer cell lines [24]): 2 - 10
RatioGI50 (Cancer cell lines [25]): 2 - 10
RatioGI50 (Cancer cell lines [26]): 2 - 10
GI50 [27]: 3.6 µM
LC50 (concentration killing 50% of cells) [27]: 94.5 µM
TGI [27]: 63.1 µM
GI50 [28]: 2.2 µM
LC50 [28]: > 100 µM
TGI [28]: 87.8 µM
GI50 [29]: 2.6 µM
LC50 [29]: 78.7 µM
TGI [29]: 45.9 µM
GI50 [30]: 4.7 µM
LC50 [30]: 85.7 µM
TGI [30]: 49.1 µM
GI50 [31]: 4 µM
LC50 (concentration killing 50% of cells) [31]: > 100 µM
TGI [31]: > 100 µM
GI50 [32]: 2.5 µM
LC50 [32]: 99.3 µM
TGI [32]: 47.4 µM

Reference: ChEMBL document CHEMBL3860041, “Synthesis, biological evaluation and molecular modeling study of some new methoxylated 2-benzylthio-quinazoline-4(3H)-ones as nonclassical antifolates” (Bioorg Med Chem Lett, 2016)
